Data on five compounds can be found in ChEMBL document CHEMBL4732216, “Design and Characterization of an Intracellular Covalent Ligand for CC Chemokine Receptor 2” (J Med Chem, 2021).

The source made the active and inactive calls. No cut-off for these calls is given here.

In data set [1] the target is T1, C-C chemokine receptor type 2 (Homo sapiens, UniProt P41597). In words: Displacement of [3H]-CCR2-RA from human CCR2b expressed in human U2OS cell membranes incubated for 2 hrs by scintillation counting method. The conditions noted are these: for Activity: Cell membrane, filed as antagonist. The procedure, abridged: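 U2OS-CCR2 membranes (5–30 μg protein) in 50 mM Tris-HCl pH 7.4, 5 mM MgCl2, 0.1% CHAPS. Coincubation 2 h at 25 °C with competitor 0.01 nM–10 μM and ~6 nM [3H]-CCR2-RA. Nonspecific binding with 10 μM JNJ-27141491. GF/B filtration, scintillation counting, IC50 by sigmoidal fit, Ki by Cheng–Prusoff.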
Background: In a radioligand displacement assay an active substance lowers the binding of a labelled ligand.

Data set [2] in a line: Stability in pH 7.4 Tris-HCl containing 5 mM MgCl2 and 0.1% CHAPS assessed as intact compound level measured at room temperature. Type of data set: physicochemical. The conditions noted are these: buffer, pH 7.4, 5000 µM.
Data set [3] in a line: GSH reactivity at 1 mM in presence of 80 uM reduced glutathione measured at 37 degC for over 4 hrs. The note with it: 1000 µM. Type of data set: physicochemical.
For data set [4], the target named is T1, C-C chemokine receptor type 2. In words: Displacement of [3H]-CCR2-RA-(R) from human CCR2b expressed in human U2OS cell membranes pre-incubated for 4 hrs before radio ligand addition and measured after 20 mins by scintillation counting method. More on the design: species or system Cell membrane.
Target sequence in this assay (P41597 whole entry): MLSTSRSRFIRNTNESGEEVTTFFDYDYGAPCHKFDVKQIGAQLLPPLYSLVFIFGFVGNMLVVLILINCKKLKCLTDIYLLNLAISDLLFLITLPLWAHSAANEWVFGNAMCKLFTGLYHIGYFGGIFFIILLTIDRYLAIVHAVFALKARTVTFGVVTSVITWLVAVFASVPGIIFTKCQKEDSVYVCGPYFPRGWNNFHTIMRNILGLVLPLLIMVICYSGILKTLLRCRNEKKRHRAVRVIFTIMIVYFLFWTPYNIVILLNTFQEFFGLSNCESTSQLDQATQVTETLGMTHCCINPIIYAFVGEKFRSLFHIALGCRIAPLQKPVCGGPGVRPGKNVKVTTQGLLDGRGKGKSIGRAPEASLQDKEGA
Data set [5] has the same target. Kind of data set: Displacement of [3H]-CCR2-RA-(R) from human CCR2b expressed in human U2OS cell membranes assessed as radio ligand binding recovery at 10 times IC50 incubated for 2 hrs after pre-treatment with iodoacetamide for 30 mins and followed by extensive washing and centrifugation cycles before addition of [3H]-CCR2-RA-[R] for 2 hrs by scintillation counting method. The conditions noted are these: Cell membrane.
Target sequence in this assay (P41597 whole entry, looked up): as the sequence (P41597 whole entry) above

For data set [6] the target is unchanged. Kind of data set: Displacement of [3H]-CCR2-RA-(R) from human CCR2b expressed in human U2OS cell membranes assessed as radio ligand binding recovery at 10 times IC50 incubated for 2 hrs after pre-treatment with N-ethylmaleimide for 30 mins and followed by extensive washing and centrifugation cycles before addition of [3H]-CCR2-RA-[R] for 2 hrs by scintillation counting method. The conditions noted are these: Cell membrane.
Target sequence in this assay (P41597 whole entry, looked up): as the sequence (P41597 whole entry) above

Data set [7] shares this target. Kind of data set: Antagonist activity at human CCR2 expressed in human U2OS cell membranes as inhibition of [35S]GTPgammaS binding pre-incubated for 30 mins before CCL2 stimulation and followed by further incubation for 90 mins by scintillation counting method. The note with it: for inhibition: Cell membrane, filed as antagonist. The class given is functional. The procedure, abridged:
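Preincubation 30 min at 25 °C with increasing ligand plus EC80 CCL2 (20 nM). [35S]GTPγS 0.3 nM added for 90 min at 25 °C, then filtration and scintillation counting. Basal without ligand/chemokine; pIC50 by sigmoidal fit.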

A short description of data set [8]: Displacement of [3H]-CCR2-RA-[R] from human CCR2 C232S mutant expressed in CHO cell membranes incubated for 2 hrs by scintillation counting method. Also on record: species or system Cell membrane.
Data set [9] concerns CHO. In words: Displacement of [3H]-CCR2-RA-(R) from human CCR2 C70S mutant expressed in CHO cell membranes assessed as radio ligand binding recovery at 10 times IC50 incubated for 2 hrs followed by extensive washing and centrifugation cycles before addition of [3H]-CCR2-RA-[R] for 2 hrs by scintillation counting method. The note with it: Cell membrane.
Data set [10] has as its system CHO. Kind of data set: Displacement of [3H]-CCR2-RA-(R) from human CCR2 C75S mutant expressed in CHO cell membranes assessed as radio ligand binding recovery at 10 times IC50 incubated for 2 hrs followed by extensive washing and centrifugation cycles before addition of [3H]-CCR2-RA-[R] for 2 hrs by scintillation counting method. The conditions noted are these: Cell membrane.

The subject of data set [11] is CHO. Kind of data set: Displacement of [3H]-CCR2-RA-(R) from human CCR2 C232S mutant expressed in CHO cell membranes assessed as radio ligand binding recovery at 10 times IC50 incubated for 2 hrs followed by extensive washing and centrifugation cycles before addition of [3H]-CCR2-RA-[R] for 2 hrs by scintillation counting method. The note with it: Cell membrane.
The subject of data set [12] is CHO. Kind of data set: Displacement of [3H]-CCR2-RA-(R) from human CCR2 […] mutant expressed in CHO cell membranes assessed as radio ligand binding recovery at 10 times IC50 incubated for 2 hrs followed by extensive washing and centrifugation cycles before addition of [3H]-CCR2-RA-[R] for 2 hrs by scintillation counting method. The note with it: Cell membrane.

In data set [13] the target is T1, C-C chemokine receptor type 2. In words: Displacement of [3H]-CCR2-RA-(R) from human CCR2b expressed in human U2OS cell membranes pre-incubated for 0 hrs before radio ligand addition and measured after 20 mins by scintillation counting method. More on the design: species or system Cell membrane.
Target sequence in this assay (P41597 whole entry): as above
The target is the same in data set [14]. In words: Displacement of [3H]-CCR2-RA-(R) from human CCR2b expressed in human U2OS cell membranes assessed as radio ligand binding recovery at 10 times IC50 incubated for 2 hrs followed by extensive washing and centrifugation cycles before addition of [3H]-CCR2-RA-[R] for 2 hrs by scintillation counting method. The conditions noted are these: Cell membrane, filed as antagonist.
Target sequence in this assay (P41597 whole entry, looked up): as the sequence (P41597 whole entry) above

The target is the same in data set [15]. In words: Antagonist activity at human CCR2 expressed in HEK293 cells assessed as inhibition of beta-arrestin recruitment pre-incubated for 20 mins before CCL2 stimulation and followed by further incubation for 90 mins by NanoBiT CCR2 assay based. (In general: Activated receptors often draw arrestin, which recruitment assays turn into a signal.)
Target sequence in this assay (P41597 whole entry): as above
Data set [16] has the same target. Kind of data set: Antagonist activity at human CCR2 expressed in HEK293 cells assessed as inhibition of beta-arrestin recruitment pre-incubated for 20 mins followed by drug wash out before CCL2 stimulation and followed by further incubation for 90 mins by NanoBiT CCR2 assay based.
Target sequence in this assay (P41597 whole entry): as above
For data set [17] the target is unchanged. In words: Antagonist activity at human CCR2 expressed in human U2OS cell membranes as [35S]GTPgammaS binding level at 250 nM pre-incubated for 30 mins before CCL2 stimulation and followed by further incubation for 90 mins by scintillation counting method relative to control. The class given is functional. More on the design: scale not given: the % may be the effect or the level left. The note with it: Cell membrane, filed as antagonist. The procedure, abridged:
(§1)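 U2OS-CCR2 membranes (40 μg) preincubated with or without single compound concentration (600 or 250 nM) in 50 mM Tris-HCl pH 7.4/5 mM MgCl2, then four centrifugation/wash cycles (unwashed: final spin only). Resuspended in buffer with NaCl, EDTA, BSA, saponin 0.5 mg/mL, GDP 10 μM and 20 nM CCL2. 30 min at 25 °C, then [35S]GTPγS 0.3 nM 90 min, filtration; expressed relative to CCL2 alone.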
For orientation: GTPγS is a poorly hydrolysed GTP analogue; its binding reports G protein activation.
Target sequence in this assay (P41597 whole entry, looked up): as the sequence (P41597 whole entry) above

Data set [18] has the same target. In words: Antagonist activity at human CCR2 expressed in human U2OS cell membranes as [35S]GTPgammaS binding level at 250 nM pre-incubated for 30 mins followed by drug wash out before CCL2 stimulation and followed by further incubation for 90 mins by scintillation counting method relative to control. The class given is functional. More on the design: scale not given: the % may be the effect or the level left. The conditions noted are these: Cell membrane, filed as antagonist. Put shortly:
as §1
Target sequence in this assay (P41597 whole entry, looked up): as the sequence (P41597 whole entry) above

Data set [19] has the same target. In words: Ratio of IC50 for antagonist activity at human CCR2 expressed in HEK293 cells assessed as inhibition of beta-arrestin recruitment pre-incubated for 20 mins followed by drug wash out before CCL2 stimulation and followed by further incubation for 90 mins by NanoBiT CCR2 assay to IC50 for antagonist activity at human CCR2 expressed in HEK293 cells assessed as inhibition of beta-arrestin recruitment pre-incubated for 20 mins before CCL2 stimulation and followed by further incubation for 90 mins by NanoBiT CCR2 assay.
Target sequence in this assay (P41597 whole entry, looked up): as the sequence (P41597 whole entry) above

The target is the same in data set [20]. Kind of data set: Displacement of [3H]-CCR2-RA-[R] from wild type human CCR2 expressed in CHO cell membranes incubated for 2 hrs by scintillation counting method. Also on record: species or system Cell membrane.
Target sequence in this assay (P41597 whole entry): as above
The nature of data set [21]: Displacement of [3H]-CCR2-RA-[R] from human CCR2 C70S mutant expressed in CHO cell membranes incubated for 2 hrs by scintillation counting method. More on the design: species or system Cell membrane.
A short description of data set [22]: Displacement of [3H]-CCR2-RA-[R] from human CCR2 C75S mutant expressed in CHO cell membranes incubated for 2 hrs by scintillation counting method. Also on record: species or system Cell membrane.
A short description of data set [23]: Displacement of [3H]-CCR2-RA-[R] from human CCR2 C70S/C75S/C232S mutant expressed in CHO cell membranes incubated for 2 hrs by scintillation counting method. More on the design: species or system Cell membrane.
Data set [24] has as its target T1, C-C chemokine receptor type 2. Kind of data set: Displacement of [3H]-CCR2-RA-(R) from wild type human CCR2 expressed in CHO cell membranes assessed as radio ligand binding recovery at 10 times IC50 incubated for 2 hrs followed by extensive washing and centrifugation cycles before addition of [3H]-CCR2-RA-[R] for 2 hrs by scintillation counting method. The conditions noted are these: Cell membrane, filed as antagonist.

Data set [25] deals with T2, C-C chemokine receptor type 1 (Homo sapiens, UniProt P32246).
T2 sequence (P32246 whole entry): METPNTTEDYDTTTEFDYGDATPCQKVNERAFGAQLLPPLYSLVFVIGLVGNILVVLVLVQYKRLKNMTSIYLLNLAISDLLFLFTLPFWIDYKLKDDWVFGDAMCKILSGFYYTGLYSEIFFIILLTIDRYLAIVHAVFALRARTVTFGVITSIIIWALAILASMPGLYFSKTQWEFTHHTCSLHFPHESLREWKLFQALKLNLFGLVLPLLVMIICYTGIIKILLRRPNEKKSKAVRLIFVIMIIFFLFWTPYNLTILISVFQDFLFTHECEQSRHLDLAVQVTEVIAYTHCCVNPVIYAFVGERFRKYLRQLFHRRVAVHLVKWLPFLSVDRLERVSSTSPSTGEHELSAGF
In words: Antagonist activity at human CCR1 expressed in human U2OS cell membranes as inhibition of [35S]GTPgammaS binding pre-incubated for 30 mins before CCL3 stimulation and followed by further incubation for 90 mins by scintillation counting method. The class given is functional, Cell membrane.

`O=C(NCCNC(=O)c1ccc(S(=O)(=O)F)cc1)c1ccc(Oc2ccc(Cl)cc2NS(=O)(=O)c2ccc(Cl)c(C(F)(F)F)c2)cc1`: the Activity result in [1] was “Dose-dependent effect”. The Ki in data set [1] (read-out: Ki) was 89 nM; in data set [1] (read-out: pKi (converted)) it was 63.1 nM.
For the compound `C=CC(=O)NCCNC(=O)c1ccc(Oc2ccc(Cl)cc2NS(=O)(=O)c2ccc(Cl)c(C(F)(F)F)c2)cc1`, the Activity entry in data set [1] is “Dose-dependent effect”. For the same compound, in data set [1] (read-out: Ki), the Ki amounted to 22 nM.
Take `O=C(NCCN=C=S)c1ccc(Oc2ccc(Cl)cc2NS(=O)(=O)c2ccc(Cl)c(C(F)(F)F)c2)cc1`: in data set [1], the Activity result is “Dose-dependent effect”. In addition, the Ki in [1] (read-out: Ki) turned out to be 31 nM.
Take `O=C(O)c1ccc(Oc2ccc(Cl)cc2NS(=O)(=O)c2ccc(Cl)c(Cl)c2)cc1`: the Activity entry is “Dose-dependent effect” in [1]; 104% in [5]; 100% in data set [9]; 100% in data set [10]; 100% in [11]. Also, the figures for the Stabilty in data set [2] and in data set [3] were over 6 h and “Unstable”, respectively. Besides, the Ki in data set [4] (read-out: pKi (converted)) was 6.31 nM. In addition, the result in [6] and in [12] was inactive. Besides, in [7], the inhibition result was “Dose-dependent effect”. For the same compound, the pIC50 (commonly the negative decadic logarithm of the IC50, by convention in mol/L) in data set [8] came to 7.9.
With `N#CSCCNC(=O)c1ccc(Oc2ccc(Cl)cc2NS(=O)(=O)c2ccc(Cl)c(C(F)(F)F)c2)cc1`, the Activity entry in data set [1] is “Dose-dependent effect”; in data set [14], 27%; in [5], 93%; in [17] it was -5%; in data set [18], -24%; in data set [24], 9%. Besides, the Activity in data set [10] (filed as antagonist) turned out to be 30%. Moreover, the Ki was 4 nM in data set [1] (read-out: Ki), 2.4 nM in data set [13] (read-out: Ki), 2 nM in data set [13] (read-out: pKi (converted)) and 0.7 nM in [4] (read-out: Ki). Besides, the Stabilty in data set [2] is over 6 h; in data set [3], “Stable”. Besides, the outcome in [6] and in data set [12] was inactive. Also, the IC50 in data set [7] was 33 nM; in data set [15], 4 nM; in data set [16], 10 nM; in data set [20] (read-out: IC50) it was 2 nM; in [20] (read-out: pIC50 (converted)), 1.58 nM; in [22] it was 5 nM. Moreover, the results for the IC50 in data set [8], in data set [23] and in data set [25] were 1 nM, 16 nM and 5010 nM, respectively. Further, in data set [7], the inhibition result is “Dose-dependent effect”. Besides, the Ratio IC50 in data set [19] came out at 2.5. In addition, the pIC50 is on record as 8.4 in data set [21], 8.4 in data set [22], 8.8 in [8] and 7.8 in data set [23]. Also, the outcome in data set [9] (filed as antagonist) and in data set [11] (filed as antagonist) was Active.
